Sampled rows, rich in hits. Any-hit rate of the full collection: about 1.4%.
Tn6 DDE FP – inhibitors of Tn6 peptide binding to human fibrin DD(E). P02675. Fibrin DD(E) TRITC-Tn6 fluorescence polarization displacement. inhibition, % at 8.3 µM. 0.21% of 370,000 active;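 active means inhibition above a per-campaign cutoff: mean of compounds within control limits plus 3 SD, cut at about 15% in these data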
Target sequence (P02675 whole entry, looked up): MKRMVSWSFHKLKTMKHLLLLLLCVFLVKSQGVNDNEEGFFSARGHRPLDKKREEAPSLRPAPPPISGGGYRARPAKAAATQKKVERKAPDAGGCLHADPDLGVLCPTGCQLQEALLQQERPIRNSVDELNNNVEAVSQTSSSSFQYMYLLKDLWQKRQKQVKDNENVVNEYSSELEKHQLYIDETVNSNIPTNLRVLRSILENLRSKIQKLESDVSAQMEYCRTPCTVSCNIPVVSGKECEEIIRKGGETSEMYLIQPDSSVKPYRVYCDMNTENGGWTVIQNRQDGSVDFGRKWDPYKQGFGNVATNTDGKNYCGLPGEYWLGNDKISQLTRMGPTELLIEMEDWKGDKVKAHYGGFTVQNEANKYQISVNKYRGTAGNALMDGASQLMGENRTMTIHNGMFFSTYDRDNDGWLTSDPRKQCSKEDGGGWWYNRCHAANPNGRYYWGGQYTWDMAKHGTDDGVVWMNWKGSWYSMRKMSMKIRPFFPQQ
Tn7 DDE FP – inhibitors of Tn7 peptide binding to human fibrin DD(E); FP displacement of FITC-Tn7 peptide from fibrin DD(E); 0% = median of compound wells per plate; inhibition, % at 8.3 µM; 0.13% of 370,000 active;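 active means inhibition above the mean of compounds falling within the control limits plus 3 SD of them, cut at about 14% in these data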
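Test system – human fibrin DD(E) · Times – 10 min preincubation, 3 h with tracer, room temperature · Detection – fluorescence polarization of the labelled Tn7 tracer · Measure – percent inhibition normalized to high-control wells · Benchmarks – high control wells with 10 µM unlabelled Aha-Tn7 peptide (full inhibition) · Repeats – singlicate testing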
CRFBP-R2 agonist – agonists of human CRF-binding protein/CRF-R2 receptor complex. activation, % at 13.2 µM. AID 588473. HEK293 CRF-R2/CRF-BP, calcium dye fluorescence (FLIPR); percent of saturating CRF peptide response. 0.46% of 350,000 active;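 active means activation of at least 50%, plus an integration ratio under a set limit after plate pattern correction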
CRFR2-BP antag – CRF-BP/CRF-R2 complex antagonism; HEK293 CRF-R2/CRF-BP, CRF-induced calcium fluorescence; inhibition, % at 11.8 µM; 0.59% of 350,000 active;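 active means inhibition of the ligand-induced calcium signal above about 50% at the single tested concentration, limit read from the data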
RTF Ca sens act – cardiac RTF calcium sensitization. P19429+P45379. IANBD-labeled TnC RTF fluorescence at EC20 calcium; 0% EC20 calcium, 100% full calcium. activation, % at 7.2 µM. 0.24% of 340,000 active. AID 493008;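 active means activation above the mean over all tested compounds plus 3 SD, cut at about 30% in these data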;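 further: rise in fluorescence read as greater calcium sensitivity of cardiac thin filaments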
Cardiac RTF inh – cardiac RTF calcium desensitization; IANBD-labeled cardiac RTF, Ca2+ fluorescence; 0.12% of 340,000 active; AID 493244; inhibition, % at 7.15 µM;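 active means inhibition above the mean inhibition of all tested compounds plus 3 SD, cut at about 17% in these data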;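 further: assay run at fixed EC70 calcium of 1.6 mM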
Large screens that a line does not name were inactive.

O=C(O)CN1C(=O)/C(=C\c2cn(CC(=O)N3CCOCC3)c3ccccc23)SC1=S	CRFBP-R2 agonist 69.3, RTF Ca sens act 134.2
COc1ccccc1C(=O)NNC1=C(C(=O)C(F)(F)F)CCC1	CRFBP-R2 agonist 62.4
CC(C)Oc1ccc(-c2csc(N3CCC(C(N)=O)CC3)n2)cc1	none (no result: CRFBP-R2 agonist, CRFR2-BP antag, RTF Ca sens act, Cardiac RTF inh)
N#C/C(=C\c1ccc(N2CCOCC2)o1)C(=O)NCC1CCCO1 (stereo not given)	RTF Ca sens act 53.3
Nc1ccc(S(=O)(=O)Nc2ccc(Cl)nn2)cc1	CRFR2-BP antag 54.2
CSc1nccc(-c2sc(SC)c(C#N)c2-c2ccccc2)n1	none
N#Cc1c2nc3ccccc3nc2n2cc(NC(=O)c3ccc(F)cc3)ccc12	CRFBP-R2 agonist 54.7
O=C(O)c1cccc(-n2c(/C=C/c3ccccc3)nc3ccccc3c2=O)c1	none
O=C(c1ccccc1)c1coc2c1C(=O)c1ccccc1C2=O	none
CCC(=O)c1ccc(OCC(=O)NCCCN2CCOCC2)cc1	CRFR2-BP antag 51.5
COc1cc(/C=C2\SC(=S)N(NC(=O)c3ccc(O)cc3)C2=O)ccc1O	CRFBP-R2 agonist 52.6
O=C1/C(=C\c2cc(Cl)c(O)c(Cl)c2)SC(=S)N1Cc1ccccc1	CRFBP-R2 agonist 186.6, RTF Ca sens act 525.3
COCC1CN(CCc2ccc(F)cc2)S(=O)(=O)c2c(OCCN3C(=O)[C@@H]4[C@H](C3=O)[C@@H]3C=C[C@H]4C3)cccc2O1 (stereo not given in full)	none (no result: CRFBP-R2 agonist, CRFR2-BP antag, RTF Ca sens act, Cardiac RTF inh)
COC(=O)c1cc(-c2cccs2)c(=O)n2c1CCC2	none (no result: CRFBP-R2 agonist, CRFR2-BP antag, RTF Ca sens act, Cardiac RTF inh)
O=C(c1cc(C2CCCCN2S(=O)(=O)c2cccs2)on1)N1CCOCC1 (stereo not given)	none (no result: CRFBP-R2 agonist, CRFR2-BP antag, RTF Ca sens act, Cardiac RTF inh)
CN(C)c1ccc(/C=C/c2nc3ccccc3c(=O)n2-c2ccc(C(=O)O)cc2)cc1	RTF Ca sens act 538.0
COc1ccc(-c2ccc(CN3C(C)C(=O)N(Cc4cn(CCC5OCCO5)nn4)CCS3(=O)=O)cc2)cc1 (stereo not given)	none (no result: RTF Ca sens act, Cardiac RTF inh)
COc1cccc(NC(=O)N(C)C[C@@H]2OCc3cnnn3CCCC(=O)N([C@@H](C)CO)C[C@H]2C)c1	none (no result: RTF Ca sens act, Cardiac RTF inh)
Cc1ccc(S(=O)(=O)N(C)CC(=O)NCCCc2ccccc2)cc1	CRFBP-R2 agonist 61.4
Cc1ccc(C)c(N2CCN(C3C(=O)Nc4ccccc4-n4nnnc43)CC2)c1 (stereo not given)	none (no result: CRFBP-R2 agonist, CRFR2-BP antag, RTF Ca sens act, Cardiac RTF inh)
CC(=O)Nc1ccc(NC(=O)C(C)OC(=O)C2CCCC2)cc1 (stereo not given)	none
Nc1ccc(Nc2ccncc2)cc1	none (no result: RTF Ca sens act, Cardiac RTF inh)
CC(=O)c1sc(NC(=O)C2(F)C(F)(F)C(F)(F)C(F)(F)C(F)(F)C2(F)F)nc1C	CRFR2-BP antag 66.2
CC(C)CNC(=O)c1cccc2c(-c3cccc(C(N)=O)c3)coc12	none (no result: CRFBP-R2 agonist, CRFR2-BP antag, RTF Ca sens act, Cardiac RTF inh)
CCOC(=O)c1c(NC(C)=O)sc2c1CCN(Cc1ccccc1)C2	none
COc1cc(C=c2c3ccccc3n3c2cc(-c2ccccc2)[n+]3C)cc(OC)c1OC	Tn6 DDE FP 17.2
Cc1ccc(NC(=O)C2CCCN2S(=O)(=O)c2cccnc2)cc1C (stereo not given)	none (no result: CRFBP-R2 agonist, CRFR2-BP antag, RTF Ca sens act, Cardiac RTF inh)
O=C1CC2CS(=O)(=O)CC2N1c1ccc(Oc2ccccc2)cc1 (stereo not given)	CRFR2-BP antag 121.3
CCCCn1c(N)c(N(CCC(C)C)C(=O)Cc2ccc(S(=O)(=O)N3CCOCC3)s2)c(=O)[nH]c1=O	CRFR2-BP antag 99.7
Brc1ccc(-c2nc3ccccc3s2)s1	none
Cc1cc(NC(=O)C(C)C)ncc1NC(=O)CCc1ccccc1	CRFBP-R2 agonist 141.0
Cn1c(Cc2cccs2)nnc1SCC(=O)Nc1ccc2cn[nH]c2c1	none (no result: CRFBP-R2 agonist, CRFR2-BP antag, RTF Ca sens act, Cardiac RTF inh)
CCN1/C(=C\C(=S)Nc2ccccc2)Sc2ccccc21	none
O[C@H](COc1cc(F)cc(F)c1)CN1CCC(C(O)(c2ccccc2)c2ccccc2)CC1	none (no result: CRFBP-R2 agonist, CRFR2-BP antag, RTF Ca sens act, Cardiac RTF inh)
COCCn1c(=NC(C)=O)sc2cc([N+](=O)[O-])ccc21	none
CSc1ncc(Cl)c(C(=O)Nc2ccc(S(=O)(=O)N3CCOCC3)cc2)n1	CRFR2-BP antag 90
CC[n+]1ccc(/C=C/c2ccc(N(C)C)cc2)c2ccccc21	Tn6 DDE FP 39.4
CC1CCCC(C)N1C(=O)COC(=O)c1cccs1 (stereo not given)	CRFR2-BP antag 61.8
CC(C)(C)OC(=O)N1CCCN(C(c2ccnc3ccccc23)c2nnnn2-c2ccc3c(c2)OCCO3)CC1 (stereo not given)	none (no result: CRFBP-R2 agonist, CRFR2-BP antag, RTF Ca sens act, Cardiac RTF inh)
Cc1sc2nc(CN(C(=O)NC3CCCCC3)C3CCCC3)[nH]c(=O)c2c1C	none
